NPY2 pot ag: potentiates or activates human NPY-Y2 receptor. activation, % at 3.6 µM. hit rate 0.45% among 220,000. cells expressing NPY-Y2, potentiator/agonist read-out; in the data active = activation above about 27%;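 also: cells stimulated with NPY near EC25 plus isoproterenol at EC100; 0% = vehicle plus submaximal agonist and 100% = vehicle plus saturating agonist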
RAM network inh: yeast RAM network inhibition; S. cerevisiae dse1pr::URA3 reporter, 5-FOA growth OD615, 2 d; analog-sensitive cbk1-as2 kinase mutant strain; inhibition, % at 50 µM; hit rate 1.8% among 190,000; AID 868;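 active = inhibition above a set limit, 3 SD over mean compound inhibition, cut at about 8.4% in these data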;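 also: 0% = DMSO-only wells with no growth and 100% = 10 µM 1-NA-PP1 full growth; inhibition rescues growth on 5-FOA so higher OD means more RAM inhibition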
NPY-Y2 antag: NPY-Y2 (human) receptor antagonism | NPY-Y2 expressing cells, antagonist mode | inhibition, % at 2.7 µM | hit rate 0.99% among 140,000 | AID 793 | P49146;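 also: 0% = vehicle with agonist challenge and 100% = reference antagonist with challenge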
NPY1 pot ag: potentiators or agonists of human neuropeptide Y receptor Y1 | NPY-Y1 expressing cells, potentiator/agonist activation | activation, % at 3.6 µM | hit rate 0.37% among 220,000 | AID 1304 | P25929; in the data active = activation above about 33%, passing the limit was not always enough;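 also: cells stimulated with NPY at EC10 then isoproterenol at EC100; 0% = low agonist plus stimulus and 100% = saturating agonist plus stimulus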
Target sequence (P25929 whole entry, looked up): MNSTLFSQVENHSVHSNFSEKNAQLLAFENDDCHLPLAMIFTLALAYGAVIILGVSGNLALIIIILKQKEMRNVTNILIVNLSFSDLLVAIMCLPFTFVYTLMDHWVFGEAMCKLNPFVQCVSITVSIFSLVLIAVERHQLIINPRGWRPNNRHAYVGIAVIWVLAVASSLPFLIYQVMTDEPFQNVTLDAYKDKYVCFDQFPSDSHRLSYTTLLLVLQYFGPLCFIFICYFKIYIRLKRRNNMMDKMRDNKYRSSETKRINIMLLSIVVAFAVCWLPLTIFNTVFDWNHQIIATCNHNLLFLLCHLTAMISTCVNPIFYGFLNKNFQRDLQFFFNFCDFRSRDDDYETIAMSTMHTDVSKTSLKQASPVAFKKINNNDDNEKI
WT yeast gro inh: growth inhibition of WT yeast, mitochondrial fusion screen. mitochondrial fusion phenotypic screen, WT strain. inhibition, % at 10 µM. hit rate 2.1% among 190,000; in the data active = inhibition above about 58%; tested in S. cerevisiae
NPY Y1 blocker: NPY-Y1 (human) receptor antagonism; HEK293-CNG Y1 cells, membrane potential fluorescence; NPY at EC95, then isoproterenol; inhibition, % at 3.6 µM; hit rate 1% among 200,000;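 active = inhibition above the campaign mean inhibition of all tested compounds plus 3 SD, cut at about 20% in these data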;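 also: 0% = DMSO wells given NPY plus isoproterenol and 100% = isoproterenol alone without NPY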
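Material: HEK293 cells with Y1 receptor plus CNG channel; times: compound incubation 1 h at room temperature, readout 45 min post-stimulation; signal: fluorescence, membrane potential probe; read-out basis: fluorescence ratio normalized to % inhibition between controls; benchmarks: full-block control isoproterenol-only wells, zero-block control NPY plus isoproterenol wells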
NPY1 antag conf: confirmation of human neuropeptide Y receptor Y1 antagonists | shares compounds with NPY Y1 blocker | inhibition, % at 3.6 µM | hit rate 21% among 1,200 | HEK293-CNG NPY-Y1, membrane potential fluorescence, cAMP; NPY challenge against isoproterenol-raised cAMP | AID 1254; in the data active = inhibition above about 20%;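 also: 0% = vehicle with agonist plus stimulus and 100% = stimulus alone without agonist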
NPY-Y2 antag ct: antagonizes human NPY-Y2, counter-screen to NPY-Y1 antagonists; inhibition, % at 3.6 µM; hit rate 28% among 1,200; HEK293 NPY-Y2 CNG membrane potential fluorescence, antagonism; cells given NPY, then isoproterenol; shares compounds with NPY Y1 blocker;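 also: 0% = DMSO with agonist challenge and 100% = reference antagonist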
* hit, by the source's call; . = no result given. Most compounds without a hit are left out; they make up all but 4.9% or so of the library. Rule as the data show it, unless noted: active = inhibition above about 17%; inactive = the rest.

SMILES	NPY2 pot ag	RAM network inh	NPY-Y2 antag	NPY1 pot ag	WT yeast gro inh	NPY Y1 blocker	NPY1 antag conf	NPY-Y2 antag ct
CC1CC(C)C[N+](=C2C=C(N3CCCC3)CC(C)(C)C2)C1 (configuration not stated)	15.4	0.1	.	-10.2	5.8	42.1*	30.7*	12.8
CCOC(=O)C1=C(C)NC2=C(C(=O)CCC2)C1c1cn(Cc2ccc(Cl)cc2Cl)nc1-c1ccccc1 (configuration not stated)	-16.5	5.2	12.1	-46.3	-16.9	35.4*	30.3*	39.3*
Fc1cccc2sc(N3CCCCC3)nc12	-10.0	2.1	4.8	-2.8	1.9	-0.4	.	.
Cc1ccnc(N2CCN(C(=O)CSc3nc4ccccc4nc3N3CCC(C)CC3)CC2)c1	-7.8	-0.2	.	-1.2	27.2	23.8*	9.7	8.3
CCCCC(O)(CCCC)C(=O)NN(C(=O)OCC)c1ccccc1	-11.0	0.4	16.2	-24.1	9.0	33.7*	9.8	8.6
CN(c1ccccc1)P(=O)(N(C)c1ccccc1)N(C)c1ccccc1	12.3	1.7	.	-22.5	9.2	34.1*	30.3*	20.1*
Cc1ccsc1C1C2=C(CCCC2=O)Nc2ncnn21 (configuration not stated)	2.5	1.6	2.4	17.4	-13.4	-2.8	.	.
O=Cc1cn(-c2ccccc2)nc1-c1cc2cc(O)ccc2oc1=O	-22.0	2.5	11.0	-54.1	2.7	21.6*	19.2	14.2
COC(=O)[C@@]1(Cc2ccc(F)cc2)[C@H]2c3cc(C(=O)N(C)C)n(Cc4ccc(OC)c(OC)c4)c3C[C@H]2CN1C(=O)c1ccccc1	-1.0	2.3	8.2	16.9	4.6	6.6	.	.
Cc1ccc(C(=O)N2c3ccccc3N(Cc3ccccc3)C(=O)C2(C)C)cc1	34.8	3.3	10.0	-40.0	84.8*	30.3*	13.4	6.7
COc1cccc(C2=NOC(C(=O)NCc3cccs3)C2)c1 (configuration not stated)	-48.4	1.5	6.7	-13.3	-19.4	30.0*	3.5	15.1
COC(=O)Nc1ccc(S(=O)(=O)NCc2ccccn2)cc1	7.6	2.0	.	6.3	9.6	41.3*	4.9	0.4
COc1ccc2occ(C(=O)c3coc4ccc(O)c(CN(C)C)c34)c2c1	-47.5	-0.1	4.7	-43.2	10.0	11.0	.	.
COc1cc2c(cc1NC(=O)C(C)N1CCN(S(=O)(=O)c3ccc(C)c(C)c3)CC1)oc1ccccc12 (configuration not stated)	0.6	3.4	5.0	-8.4	10.9	-0.3	.	.
CCS(=O)(=O)N1Cc2ccccc2CC1C(=O)Nc1ncc(C)s1 (configuration not stated)	-2.7	0.8	.	-22.6	-2.7	0.9	.	.
COc1ccc(NC(=O)CCSc2ccc(C)cc2)cc1S(=O)(=O)Nc1ccccc1Cl	-22.6	8.8*	1.1	3.5	20.8	25.4*	-2.4	0.2
Cc1nc(C(=O)Nc2cccc(Cl)c2Cl)nn1-c1cc(OC(C)C)c(Cl)cc1Cl	-0.5	5.0	10.0	-137.2	55.5	20.1*	14.0	25.9*
CN(C)c1ccnc(SCc2ccccc2Cl)c1C#N	-42.6	2.9	7.5	-92.7	2.8	27.7*	16.3	29.4*
COc1ccc(OCCCn2c(=O)oc3ccccc32)cc1	3.5	-1.3	2.2	-8.1	-12.2	6.7	.	.
COc1ccc(-c2c(C(C)=O)c(C)n(C)c2C)cc1	-0.1	-0.8	2.2	-13.8	-3.2	-5.1	.	.
CCOC(=O)c1c(NC(C)=O)sc2c(OCCN(CC)CC)c(Br)ccc12	-38.4	-0.4	.	-75.1	31.7	9.6	.	.
CC(C)NC(=O)c1onc(CSc2cccc3ccccc23)c1C(=O)O	-43.9	7.6	10.1	-12.8	0.3	21.5*	18.0	10.7
Cc1ccccc1OCCNC(=O)/C=C/c1ccc([N+](=O)[O-])cc1	-6.5	4.4	8.3	-13.8	21.1	20.2*	10.1	10.2
Clc1ccc(C[n+]2cc(-c3ccccc3)n3c2CCCCC3)c(Cl)c1	-13.9	0.2	.	-29.1	17.0	50.2*	32.9*	22.0*
CCOC(=O)c1c(-c2ccc(C)o2)csc1NC(=O)CN1CCN(CC)CC1	-24.0	1.9	10.1	-56.0	-0.5	11.3	.	.
SMILES	NPY2 pot ag	RAM network inh	NPY-Y2 antag	NPY1 pot ag	WT yeast gro inh	NPY Y1 blocker	NPY1 antag conf	NPY-Y2 antag ct
O=C(COc1ccc(Br)cc1CNC1CCCCC1)NCCc1ccccc1	1.1	-0.7	.	8.5	13.7	27.0*	17.9	12.6
O=C(CN1CCCC1)Nc1ccccc1C(=O)c1ccccc1	8.4	.	.	-0.8	.	.	.	.
COc1ccc(-c2cc(-c3n[nH]c(=S)n3-c3cccc4ccccc34)[nH]n2)cc1	-28.2	1.4	.	-23.0	-11.5	54.6*	85.2*	101.1*
Cn1c(=NCC(O)COc2ccccc2)sc2ccccc21 (configuration not stated)	-22.6	0.5	12.3	-57.5	7.5	22.0*	6.9	14.7
Cc1ccc(NC(=O)c2sc3nc(C)nc(N4CCN(c5ccccn5)CC4)c3c2C)c(C)c1	-7.3	-0.1	.	-31.6	37.7	2.6	.	.
Cc1nc(N2CCCCC2)c2c(C)c(C(=O)Nc3ccccc3C(F)(F)F)sc2n1	-37.2	0.6	.	-47.5	65.9*	26.9*	22.3*	14.7
CCCCNC(=O)C(C#N)c1nc2ccccc2nc1N1CCCC1 (configuration not stated)	19.2	0.9	0.5	8.8	13.3	-2.8	.	.
Cc1ccc(CNc2ccc(Cl)cc2[N+](=O)[O-])cc1	-18.1	5.6	5.4	-18.2	-1.3	24.3*	7.8	12.5
CCCCNCC(O)(c1ccc(Cl)cc1)c1ccc(Cl)cc1	-18.2	-0.5	.	-10.6	18.8	25.6*	19.1	17.3*
N#Cc1nc(-c2ccccc2F)oc1NCc1cccc2c1OCO2	-52.7	3.0	14.2	-40.3	9.1	28.3*	5.7	6.8
CCCSC1=N/C(=C\c2ccc([N+](=O)[O-])o2)C(=O)S1	2.7	1.0	.	-14.1	23.9	-0.5	.	.
CCOC(=O)C1(Cc2cccc(Cl)c2)CCCN(C(=O)C2CC2)C1 (configuration not stated)	16.8	0.2	.	23.4	-1.6	-0.7	.	.
CCOc1cccc(C(=O)NC(=S)Nc2ccccc2)c1	-5.0	-0.6	7.2	-38.1	20.5	1.7	.	.
OC(CNc1nc2ccccc2s1)c1ccccc1 (configuration not stated)	4.5	0.9	-0.8	12.6	9.6	1.1	.	.
CC(=O)Nc1ccc(OCC(O)Cn2nc(C)c(C(C)=O)c2C)cc1 (configuration not stated)	5.4	0.8	2.5	-1.1	-9.3	-1.7	.	.
Cc1ccsc1-c1nc(CSCC(=O)NCc2ccc3c(c2)OCO3)c(C)o1	-16.1	-0.5	3.8	-4.9	7.6	20.6*	10.8	8.0

Source: PubChem
